In brackets after ≈: the same amount, converted by molar mass.
Assays:
Type in all cases: functional
Streptococcus pyogenes = experiment: Antibacterial activity against Streptococcus pyogenes ATCC 19615 by NCCLS method
How it was run: (§1)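 In vitro MIC determination by the NCCLS method against a panel of gram-positive bacteria. Two oxazolidinone reference standards were tested alongside.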

Enterococcus faecalis = experiment: Antibacterial activity against Enterococcus faecalis ATCC 29212 by NCCLS method; how it was run: as §1
Staphylococcus aureus [1] = experiment: Antibacterial activity against Staphylococcus aureus ATCC 25923 by NCCLS method; how it was run: as §1
Staphylococcus aureus [2] = experiment: Antibacterial activity against methicillin-resistant Staphylococcus aureus 33 by NCCLS method
How it was run: (§2)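 In vitro MIC determined by the NCCLS method against a panel of gram-positive bacteria. Ranbezolid and linezolid were run alongside as reference standards.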

Staphylococcus aureus [3] = experiment: Antibacterial activity against Staphylococcus aureus 15187 by NCCLS method; how it was run: as §1
Enterococcus faecium = experiment: Antibacterial activity against vancomycin-resistant Enterococcus faecium 6A by NCCLS method; how it was run: as §2
Streptococcus pneumoniae = experiment: Antibacterial activity against Streptococcus pneumoniae ATCC 6303 by NCCLS method; how it was run: as §1
Staphylococcus aureus [4] = experiment: Antibacterial activity against methicillin-resistant Staphylococcus aureus 562 by NCCLS method; how it was run: as §2

SMILES	MIC (Streptococcus pyogenes) [µg/mL]	MIC (Enterococcus faecalis) [µg/mL]	MIC (Staphylococcus aureus [1]) [µg/mL]	MIC (Staphylococcus aureus [2]) [µg/mL]	MIC (Staphylococcus aureus [3]) [µg/mL]	MIC (Enterococcus faecium) [µg/mL]	MIC (Streptococcus pneumoniae) [µg/mL]	MIC (Staphylococcus aureus [4]) [µg/mL]
O=C(NC[C@H]1CN(c2ccc(N3CCN(Cc4ccc([N+](=O)[O-])o4)CC3)c(F)c2)C(=O)O1)c1ccc([N+](=O)[O-])s1	> 16	> 16	> 16	> 16	> 16	> 16	> 16	> 16
CSC(=S)NC[C@H]1CN(c2ccc(N3CCN(Cc4ccc([N+](=O)[O-])o4)CC3)c(F)c2)C(=O)O1	> 16	> 16	> 16	> 16	> 16	> 16	> 16	> 16
O=CNC[C@H]1CN(c2ccc(N3CCN(Cc4ccc([N+](=O)[O-])o4)CC3)c(F)c2)C(=O)O1	0.5 (≈ 1.12 µM)	2 (≈ 4.47 µM)	4 (≈ 8.94 µM)	2 (≈ 4.47 µM)	2 (≈ 4.47 µM)	4 (≈ 8.94 µM)	1 (≈ 2.24 µM)	2 (≈ 4.47 µM)
CN(C)C(=S)NC[C@H]1CN(c2ccc(N3CCN(Cc4ccc([N+](=O)[O-])o4)CC3)c(F)c2)C(=O)O1	> 16	> 16	> 16	> 16	> 16	> 16	> 16	> 16
CC(=O)NC[C@H]1CN(c2ccc(N3CCOCC3)c(F)c2)C(=O)O1 [LINEZOLID]	2 (≈ 5.93 µM)					2 (≈ 5.93 µM)		
O=C1O[C@@H](CN=C=S)CN1c1ccc(N2CCN(Cc3ccc([N+](=O)[O-])o3)CC2)c(F)c1	> 16	> 16	> 16	> 16	> 16	> 16	> 16	> 16
NC[C@H]1CN(c2ccc(N3CCN(Cc4ccc([N+](=O)[O-])o4)CC3)c(F)c2)C(=O)O1	> 16	> 16	> 16	> 16	> 16	> 16	> 16	> 16
CC(=O)NC[C@H]1CN(c2ccc(N3CCN(Cc4ccc([N+](=O)[O-])o4)CC3)c(F)c2)C(=O)O1 [RANBEZOLID]	0.125 (≈ 0.271 µM)	2 (≈ 4.33 µM)	1 (≈ 2.17 µM)	2 (≈ 4.33 µM)		2 (≈ 4.33 µM)	0.125 (≈ 0.271 µM)	2 (≈ 4.33 µM)
COCC(=O)NC[C@H]1CN(c2ccc(N3CCN(Cc4ccc([N+](=O)[O-])o4)CC3)c(F)c2)C(=O)O1	> 16	> 16	> 16	> 16	> 16	> 16	> 16	> 16
COC(=S)NC[C@H]1CN(c2ccc(N3CCN(Cc4ccc([N+](=O)[O-])o4)CC3)c(F)c2)C(=O)O1	1 (≈ 2.03 µM)	1 (≈ 2.03 µM)	2 (≈ 4.05 µM)	2 (≈ 4.05 µM)	2 (≈ 4.05 µM)	1 (≈ 2.03 µM)	0.5 (≈ 1.01 µM)	2 (≈ 4.05 µM)
O=C(NC[C@H]1CN(c2ccc(N3CCN(Cc4ccc([N+](=O)[O-])o4)CC3)c(F)c2)C(=O)O1)C(F)F	0.5 (≈ 1.01 µM)	2 (≈ 4.02 µM)	2 (≈ 4.02 µM)	2 (≈ 4.02 µM)	1 (≈ 2.01 µM)	2 (≈ 4.02 µM)	0.5 (≈ 1.01 µM)	2 (≈ 4.02 µM)
CCOC(=O)NC[C@H]1CN(c2ccc(N3CCN(Cc4ccc([N+](=O)[O-])o4)CC3)c(F)c2)C(=O)O1	> 16	> 16	> 16	> 16	> 16	> 16	> 16	> 16
O=C(/C=C/c1ccc2c(c1)OCO2)NC[C@H]1CN(c2ccc(N3CCN(Cc4ccc([N+](=O)[O-])o4)CC3)c(F)c2)C(=O)O1	> 16	> 16	> 16	> 16	> 16	> 16	> 16	> 16
O=C(/C=C/c1ccc(F)cc1)NC[C@H]1CN(c2ccc(N3CCN(Cc4ccc([N+](=O)[O-])o4)CC3)c(F)c2)C(=O)O1	> 16	> 16	> 16	> 16	> 16	> 16	> 16	> 16
O=C(NC[C@H]1CN(c2ccc(N3CCN(Cc4ccc([N+](=O)[O-])o4)CC3)c(F)c2)C(=O)O1)c1ccc(Br)o1	> 16	> 16	> 16	> 16	> 16	> 16	> 16	> 16
NC(=S)NC[C@H]1CN(c2ccc(N3CCN(Cc4ccc([N+](=O)[O-])o4)CC3)c(F)c2)C(=O)O1	0.25 (≈ 0.522 µM)	0.5 (≈ 1.04 µM)	1 (≈ 2.09 µM)	1 (≈ 2.09 µM)	1 (≈ 2.09 µM)	1 (≈ 2.09 µM)	< 0.06	1 (≈ 2.09 µM)
COC(=O)NC[C@H]1CN(c2ccc(N3CCN(Cc4ccc([N+](=O)[O-])o4)CC3)c(F)c2)C(=O)O1	1 (≈ 2.09 µM)	8 (≈ 16.8 µM)	8 (≈ 16.8 µM)	8 (≈ 16.8 µM)	8 (≈ 16.8 µM)	8 (≈ 16.8 µM)	1 (≈ 2.09 µM)	2 (≈ 4.19 µM)
O=C(NC[C@H]1CN(c2ccc(N3CCN(Cc4ccc([N+](=O)[O-])o4)CC3)c(F)c2)C(=O)O1)c1cc2ccccc2o1	> 16	> 16	> 16	> 16	> 16	> 16	> 16	> 16
O=C(NC[C@H]1CN(c2ccc(N3CCN(Cc4ccc([N+](=O)[O-])o4)CC3)c(F)c2)C(=O)O1)c1ccc([N+](=O)[O-])o1	> 8	4 (≈ 7.16 µM)	8 (≈ 14.3 µM)	2 (≈ 3.58 µM)	2 (≈ 3.58 µM)	> 8	8 (≈ 14.3 µM)	1 (≈ 1.79 µM)
O=C1O[C@@H](COc2ccon2)CN1c1ccc(N2CCN(Cc3ccc([N+](=O)[O-])o3)CC2)c(F)c1	> 16	> 16	> 16	> 16	> 16	> 16	> 16	> 16
O=C1O[C@@H](CNc2ccon2)CN1c1ccc(N2CCN(Cc3ccc([N+](=O)[O-])o3)CC2)c(F)c1	1 (≈ 2.06 µM)	2 (≈ 4.11 µM)	2 (≈ 4.11 µM)	2 (≈ 4.11 µM)	2 (≈ 4.11 µM)	2 (≈ 4.11 µM)	1 (≈ 2.06 µM)	2 (≈ 4.11 µM)
CC(=S)NC[C@H]1CN(c2ccc(N3CCN(Cc4ccc([N+](=O)[O-])o4)CC3)c(F)c2)C(=O)O1	0.5 (≈ 1.05 µM)	1 (≈ 2.09 µM)	1 (≈ 2.09 µM)	1 (≈ 2.09 µM)	1 (≈ 2.09 µM)	1 (≈ 2.09 µM)	0.25 (≈ 0.524 µM)	1 (≈ 2.09 µM)
O=C1O[C@@H](CO)CN1c1ccc(N2CCN(Cc3ccc([N+](=O)[O-])o3)CC2)c(F)c1	> 16	> 16	> 16	> 16	> 16	> 16	> 16	> 16
O=C(CCl)NC[C@H]1CN(c2ccc(N3CCN(Cc4ccc([N+](=O)[O-])o4)CC3)c(F)c2)C(=O)O1	0.5 (≈ 1.01 µM)	2 (≈ 4.03 µM)	2 (≈ 4.03 µM)	2 (≈ 4.03 µM)	2 (≈ 4.03 µM)	2 (≈ 4.03 µM)	0.5 (≈ 1.01 µM)	2 (≈ 4.03 µM)
O=C(/C=C/c1ccccc1)NC[C@H]1CN(c2ccc(N3CCN(Cc4ccc([N+](=O)[O-])o4)CC3)c(F)c2)C(=O)O1	> 16	> 16	> 16	> 16	> 16	> 16	> 16	> 16
CC(Cl)C(=O)NC[C@H]1CN(c2ccc(N3CCN(Cc4ccc([N+](=O)[O-])o4)CC3)c(F)c2)C(=O)O1 (some centres not stated)	> 16	> 16	> 16	> 16	> 16	> 16	> 16	> 16
O=C(NC[C@H]1CN(c2ccc(N3CCN(Cc4ccc([N+](=O)[O-])o4)CC3)c(F)c2)C(=O)O1)C(Cl)Cl	> 16	> 16	> 16	> 16	> 16	> 16	> 16	> 16
O=C(CF)NC[C@H]1CN(c2ccc(N3CCN(Cc4ccc([N+](=O)[O-])o4)CC3)c(F)c2)C(=O)O1	0.5 (≈ 1.04 µM)	4 (≈ 8.34 µM)	4 (≈ 8.34 µM)	4 (≈ 8.34 µM)	2 (≈ 4.17 µM)	4 (≈ 8.34 µM)	1 (≈ 2.09 µM)	2 (≈ 4.17 µM)

— ChEMBL document CHEMBL1156088, “Synthesis and biological activity of novel oxazolidinones” (2009)
